Results taken from ChEMBL document CHEMBL1649070, “Virtual screening identification of nonfolate compounds, including a CNS drug, as antiparasitic agents inhibiting pteridine reductase” (J Med Chem, 2011).
Values after ≈ are worked out from the molar mass of the structure shown. Active and inactive are the calls of the source. The calls are words filed in the database; no cut-off is given here.

Assays:
[1] = target: Bifunctional dihydrofolate reductase-thymidylate synthase (Leishmania major) (UniProt P07382); test: Inhibition of Leishmania major DHFR at 50 uM
Outline: (§1)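 NADPH oxidation followed at 340 nm. Compounds in DMSO, screened at a single concentration between 25 μM and 1 mM. Measurements run in triplicate.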

[2] = target: T1, Dihydrofolate reductase (Homo sapiens) (UniProt P00374); test: Inhibition of human DHFR at 50 uM; outline: as §1
T1 sequence (whole entry): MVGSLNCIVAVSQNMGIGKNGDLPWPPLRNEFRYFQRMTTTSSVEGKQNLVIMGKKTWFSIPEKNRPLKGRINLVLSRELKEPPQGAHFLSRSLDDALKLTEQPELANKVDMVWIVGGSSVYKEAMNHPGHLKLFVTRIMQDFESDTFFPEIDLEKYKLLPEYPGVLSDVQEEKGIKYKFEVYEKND

Leishmania mexicana [3] = test: Antileishmanial activity against Leishmania mexicana MHOM/BZ/84/BEL46 assessed as growth at 50 ug/ml by Alamar blue assay; type: functional
Outline: (§2)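 Promastigotes grown in SDM-79, pH 7.3, with 15% heat-inactivated FCS at 28 C in 5% CO2, then seeded at 1 × 10^6 parasites/mL. Each compound tested alone at 50 μg/mL in duplicate as a control for the combination experiments; DMSO below 1% final. After 72 h at 28 C, Alamar Blue added for 4 h; fluorescence read at ex 530 / em 590 nm. Growth expressed as percentage of untreated cultures.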

Leishmania major [4] = test: Antileishmanial activity against Leishmania major MHOM/SU/73/5-ASKH assessed as growth at 50 ug/ml by Alamar blue assay; type: functional; outline: as §2
[5] = Cytotoxicity against human MRC5 cells at 100 ug/ml after 72 hrs by Alamar blue assay; type: cell-based; conditions: at 100 µg/mL, read-out: INH
[6] = Solubility of the compound at pH 7.4; type: physicochemical; conditions: buffer
[7] = Lipophilicity, log D of the compound in octanol buffer at pH 7.4; type: physicochemical
[8] = target: T2, Pteridine reductase 1 (Leishmania major) (UniProt Q01782); test: Inhibition of Leishmania major PTR1 at 5 uM
T2 sequence (whole entry): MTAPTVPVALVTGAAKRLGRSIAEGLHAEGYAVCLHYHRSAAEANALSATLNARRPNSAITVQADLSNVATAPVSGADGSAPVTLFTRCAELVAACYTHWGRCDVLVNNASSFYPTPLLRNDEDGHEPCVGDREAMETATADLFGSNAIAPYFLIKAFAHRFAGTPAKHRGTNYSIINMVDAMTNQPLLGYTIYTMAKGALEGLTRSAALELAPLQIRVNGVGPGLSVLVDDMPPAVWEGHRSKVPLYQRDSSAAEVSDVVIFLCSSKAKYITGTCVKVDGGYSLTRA
Outline: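 Compounds dissolved in DMSO and screened at a single 5 μM concentration; DMSO kept below 1%. Measurements run in triplicate.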

Leishmania major [9] = test: Antileishmanial activity against Leishmania major MHOM/SU/73/5-ASKH assessed as growth at 50 ug/ml by Alamar blue assay in presence of pyrimethamine; 5-(4-chlorophenyl)-6-ethylpyrimidine-2,4-diamine DHFR inhibitor; values are per cent of control
Leishmania mexicana [10] = test: Antileishmanial activity against Leishmania mexicana MHOM/BZ/84/BEL46 assessed as growth at 50 ug/ml by Alamar blue assay in presence of pyrimethamine; 5-(4-chlorophenyl)-6-ethylpyrimidine-2,4-diamine DHFR inhibitor; values are per cent of control
[11] = target: Bifunctional dihydrofolate reductase-thymidylate synthase (Leishmania major) (UniProt P07382); test: Inhibition of Leishmania major DHFR at 1 mM; outline: as §1
[12] = Cytotoxicity against human MRC5 cells after 72 hrs by Alamar blue assay; type: cell-based; conditions: read-out: ED50
Leishmania mexicana [13] = test: Antileishmanial activity against Leishmania mexicana MHOM/BZ/84/BEL46 assessed as growth by Alamar blue assay; type: functional; conditions: read-out: ED50 (the source's name)
Outline: (§3)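 Promastigotes cultured in SDM-79, pH 7.3, with 15% heat-inactivated FCS at 28 C under 5% CO2, then seeded at 1 × 10^6 parasites/mL. DMSO dilutions in medium tested from 100 μg/mL downward, DMSO <1% final. After 72 h at 28 C, Alamar Blue added for 4 h; fluorescence at ex 530 / em 590 nm. Untreated cultures set as 100%. ED50 by linear interpolation; three independent experiments, each in duplicate.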

[14] = target: Bifunctional dihydrofolate reductase-thymidylate synthase (Leishmania major) (UniProt P07382); test: Inhibition of Leishmania major DHFR at 25 uM; outline: as §1
[15] = target: T1, Dihydrofolate reductase (Homo sapiens); test: Inhibition of human DHFR at 25 uM; outline: as §1
Leishmania major [16] = test: Antileishmanial activity against Leishmania major MHOM/SU/73/5-ASKH assessed as growth by Alamar blue assay; type: functional; conditions: read-out: ED50 (the source's name); outline: as §3

Chain of Bifunctional dihydrofolate reductase-thymidylate synthase (Leishmania major) (P07382 whole entry, looked up): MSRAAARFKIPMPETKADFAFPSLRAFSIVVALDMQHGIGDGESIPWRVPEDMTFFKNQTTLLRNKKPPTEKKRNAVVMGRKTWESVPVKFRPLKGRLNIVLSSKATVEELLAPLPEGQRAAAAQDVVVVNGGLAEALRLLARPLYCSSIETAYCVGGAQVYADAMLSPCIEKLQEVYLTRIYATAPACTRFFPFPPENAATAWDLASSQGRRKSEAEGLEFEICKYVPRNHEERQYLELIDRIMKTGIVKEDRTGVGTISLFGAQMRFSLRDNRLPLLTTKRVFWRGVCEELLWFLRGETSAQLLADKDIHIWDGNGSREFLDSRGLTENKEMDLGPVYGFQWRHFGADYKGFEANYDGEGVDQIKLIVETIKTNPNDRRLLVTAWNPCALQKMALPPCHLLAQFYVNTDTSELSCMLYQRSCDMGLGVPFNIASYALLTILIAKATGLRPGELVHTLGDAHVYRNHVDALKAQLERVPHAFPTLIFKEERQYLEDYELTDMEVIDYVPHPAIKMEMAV

Row | Compound | inhibition [1] | inhibition [2] | growth, % of control at 50 µg/mL (Leishmania mexicana [3]) | growth, % of control at 50 µg/mL (Leishmania major [4]) | cytotoxicity at 72 h, 100 ug/ml [5] | solubility [6] | logD [7] | inhibition [8] | growth, % of control at 50 µg/mL (Leishmania major [9]) | growth, % of control at 50 µg/mL (Leishmania mexicana [10]) | inhibition [11] | CC50 at 72 h [12] | EC50 (Leishmania mexicana [13]) | inhibition [14] | inhibition [15] | EC50 (Leishmania major [16])
1 | Nc1nnc(-c2cnccc2N)s1 | inactive | inactive | 112% | 106% | 10% | 1700 µM (≈ 328 µg/mL) | 1.44 | inactive | 38% | 15.6% |  |  |  |  |  | 
2 | Nc1nc2ccc(OC(F)(F)F)cc2s1 [RILUZOLE] |  |  | 21.5% | 102% |  |  |  |  | 22.9% | 15.1% | inactive | 27.9 µg/mL (≈ 119 µM) | 30.8 µg/mL (≈ 132 µM) |  |  | 
3 | Nc1nc2ccc([N+](=O)[O-])cc2s1 |  |  |  |  |  |  |  |  |  |  |  |  |  | inactive | inactive | 
4 | O=C(CCCl)Nc1nnc(CCCl)s1 | inactive |  | 4.7% | 7.1% |  |  |  | inactive | 4.1% | 3.5% |  | 4.18 µg/mL (≈ 16.4 µM) | 10.1 µg/mL (≈ 39.7 µM) |  |  | 22.1 µg/mL (≈ 87 µM)
